Test [1] addresses T1, Adenosine receptor A1 (Rattus norvegicus) (UniProt P25099).
T1 sequence (whole entry): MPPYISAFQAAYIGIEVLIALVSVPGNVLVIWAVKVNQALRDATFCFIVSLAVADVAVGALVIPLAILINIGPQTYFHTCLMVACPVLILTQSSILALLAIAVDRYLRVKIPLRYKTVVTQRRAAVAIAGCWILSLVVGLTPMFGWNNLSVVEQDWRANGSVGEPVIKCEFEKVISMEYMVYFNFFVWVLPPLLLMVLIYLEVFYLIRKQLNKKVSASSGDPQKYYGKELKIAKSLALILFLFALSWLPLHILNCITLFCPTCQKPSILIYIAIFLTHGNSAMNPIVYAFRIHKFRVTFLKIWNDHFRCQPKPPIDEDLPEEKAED
As to the kind of experiment: Displacement of specific [3H]DPCPX binding at rat cortical membrane (Adenosine A1 receptor) at concentration of […]. A digest of the protocol: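 A1 binding used rat cortical membranes and [3H]DPCPX. Percentage displacement of specific binding was measured at one fixed test-compound concentration (n = 2-3).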

In test [2] the target is Adenosine receptor A2a (Rattus norvegicus) (UniProt P30543). Briefly: Displacement of specific [3H]CGS-21680 binding in rat striatal membrane (Adenosine A2A receptor) at concentration of […]. The conditions noted are these: Striatum. Format: cell membranes. A digest of the protocol:
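A2A binding used rat striatal membranes and [3H]CGS 21680. Percentage displacement of specific binding was measured at one fixed test-compound concentration (n = 2-3).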

The target in test [3] is T2, Adenosine receptor A3 (Homo sapiens) (UniProt P0DMS8).
T2 sequence (whole entry): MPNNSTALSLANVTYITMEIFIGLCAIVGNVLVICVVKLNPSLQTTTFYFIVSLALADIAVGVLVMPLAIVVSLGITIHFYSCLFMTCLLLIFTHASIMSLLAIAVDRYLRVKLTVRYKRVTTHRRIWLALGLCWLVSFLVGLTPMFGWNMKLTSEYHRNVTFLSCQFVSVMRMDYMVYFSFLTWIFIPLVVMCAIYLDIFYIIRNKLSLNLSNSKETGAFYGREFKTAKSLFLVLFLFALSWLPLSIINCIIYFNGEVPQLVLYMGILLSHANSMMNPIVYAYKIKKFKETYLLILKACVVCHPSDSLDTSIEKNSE
As to the kind of experiment: Displacement of [125I]AB-MECA from human adenosine A3 receptor expressed in HEK 293 cells at […]. Format: cell-based. The conditions noted are these: HEK293. A digest of the protocol: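 Membranes from HEK 293 cells stably expressing the human A3 receptor were incubated with [125I]AB-MECA. Percentage displacement of specific binding was measured at a single test-compound concentration (n = 2-3).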

The target of test [4] is T3, Adenosine receptor A3 (Homo sapiens, UniProt P0DMS8).
T3 sequence (P0DMS8 whole entry): T2 sequence (whole entry)
Briefly: Displacement of specific [125I]AB-MECA binding at human adenosine A3 receptor expressed in HEK 293 cells. Type of test: cell-based, HEK293.

For test [5], the target named is T3, Adenosine receptor A3. Briefly: biochemical.

Broadly, the Ki is a measure of affinity in units of concentration, obtained from inhibition or displacement.

Chain of Adenosine receptor A2a (Rattus norvegicus) (P30543 whole entry): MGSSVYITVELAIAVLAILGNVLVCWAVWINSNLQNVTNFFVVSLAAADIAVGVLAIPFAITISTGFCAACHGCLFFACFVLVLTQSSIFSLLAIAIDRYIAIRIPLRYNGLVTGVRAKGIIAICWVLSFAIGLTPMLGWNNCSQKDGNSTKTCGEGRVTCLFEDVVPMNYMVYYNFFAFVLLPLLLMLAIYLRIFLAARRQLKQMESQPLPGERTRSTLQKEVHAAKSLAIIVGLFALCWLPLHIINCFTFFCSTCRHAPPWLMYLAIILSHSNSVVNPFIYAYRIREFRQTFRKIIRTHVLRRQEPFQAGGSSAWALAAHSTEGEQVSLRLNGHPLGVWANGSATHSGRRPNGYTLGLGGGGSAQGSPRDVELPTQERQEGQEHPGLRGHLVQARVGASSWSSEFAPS

For the molecule `N=C(Nc1nc(-c2ccccn2)cc2ccccc12)c1cccc(Cl)c1`, the results for the Displacement in test [1] and in test [2] were 49% and 14%, respectively.

As for `Cc1cccc(C(=N)Nc2nc(-c3ccccn3)cc3ccccc23)c1`, the Displacement turned out to be 43% in test [1] and 0% in test [2].

As to `Nc1nc(-c2ccccn2)cc2ccccc12`, the Displacement in test [3] amounted to 17%; in test [1] it was 19%; in test [2], 28%.

As for `COc1cccc(C(=N)Nc2nc(-c3ccccn3)cc3ccccc23)c1`, the results for the Displacement in test [1] and in test [2] were 43% and 0%, respectively.

On to `COc1ccc(C(=N)Nc2nc(-c3ccccn3)cc3ccccc23)cc1`, for which the Displacement in test [1] was determined as 18%; in test [2] it was 5%.

As for `N=CNc1nc(-c2ccccn2)cc2ccccc12`, in test [1], the Displacement is 47%.

Consider `Nc1nc2ccc(Cl)cc2c2nc(-c3ccco3)nn12` [CGS-15943], for which the Ki at Adenosine receptor A3 [4] was 143 nM; at Adenosine receptor A3 [5], 7.9 nM.

`COC(=O)C1=C2C=CN(C)C=C2c2nc(-c3ccccc3)nn2C1` returned an inhibition constant Ki at Adenosine receptor A3 [4] of 172 nM.

Regarding `CCc1nc(-c2ccccn2)cc2ccccc12`, the Displacement in test [1] is 30%; in test [2], 25%.

For `Cc1ccc(C(=N)Nc2nc(-c3ccccn3)cc3ccccc23)cc1`, the Displacement in test [1] was found to be 12%; in test [2], 34%.

Consider `Cc1cccc(C)c1C(=O)N(C(=O)c1c(C)cccc1C)c1nc(-c2ccccn2)cc2ccccc12`, for which the Displacement in test [1] and in test [2] was 0% throughout.

Turning to `Clc1nc(-c2ccccn2)cc2ccccc12`, the values for the Displacement in test [1] and in test [2] were 43% and 29%, respectively.

Turning to `COc1nc(-c2ccccn2)cc2ccccc12`, the Displacement in test [2] is 19%.

In test [2], `c1ccc(-c2nc(-c3ccccn3)cc3ccccc23)cc1` displayed a Displacement of 31%.

As to `N=C(Nc1nc(-c2ccccn2)cc2ccccc12)c1ccc(Cl)cc1`, the Displacement was 20% in test [1] and 7% in test [2].

In turn, `CS(=O)(=O)c1nc(-c2ccccn2)cc2ccccc12` returned a Displacement in test [2] of 54%.

Molecule `CC(C(=O)c1ccccc1)c1nc(-c2ccccn2)cc2ccccc12` (stereo unspecified) yielded a Displacement in test [2] of 5%.

On to `CC(=O)N(C(C)=O)c1nc(-c2ccccn2)cc2ccccc12`, for which the Displacement worked out at 34% in test [1] and 18% in test [2].

For `N=C(Nc1nc(-c2ccccn2)cc2ccccc12)c1ccc(Cl)c(Cl)c1`, the results for the Displacement in test [1] and in test [2] were 21% and 2%, respectively.

`Oc1nc(-c2ccccn2)cc2ccccc12` had a Displacement in test [2] of 35%.

With `CSc1nc(-c2ccccn2)cc2ccccc12`, the Displacement in test [2] worked out at 7%.

As to `N=C(Nc1nc(-c2ccccn2)cc2ccccc12)c1ccccc1`, the Displacement in test [1] worked out at 34%.

For the origin of these results see ChEMBL document CHEMBL1131133, “A novel class of adenosine A3 receptor ligands. 1. 3-(2-Pyridinyl)isoquinoline derivatives” (J Med Chem, 1998).
